Here are results for 37 sequences from the array DNA melting data of Ke et al. (doi:10.1101/2024.01.08.574731).

Data set [1] is described as follows: folding enthalpy; higher = less favourable; fluorescence melt of hairpins on a sequencing array, two-state fit. The following applies: sodium 0.088 M. In a few lines:
(§1)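 Two-state fits, bootstrapped, provided melting temperature and folding enthalpy from Cy3 fluorescence normalised to pre-quench Cy3 and to control constructs. Library hairpins with annealed Cy3 and quencher oligos were imaged on a sequenced MiSeq flow cell in 50 mM Na-HEPES pH 8.0, 25 mM NaCl, at 2.5 °C intervals up to 60 °C. Four replicates were combined with inverse-variance weighting. A 9.35 °C upward shift was applied to fitted temperatures to match UV melts.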

The nature of data set [2]: melting temperature; fluorescence melt of hairpins on a sequencing array, two-state fit, raised by 9.35 °C to match UV melts. The following applies: sodium 0.088 M. In outline:
as §1

As to GCTTCGGGAAACCGAAAC (.(((((....))))).), in data set [1], the folding enthalpy was -15.4 kcal/mol. The Tm in data set [2] came to 40.2 °C.
For the sequence GCGTTTGGAAACGAACGC (((((.(....).))))), the folding enthalpy in data set [1] was -61.3 kcal/mol. For the same sequence, the Tm in data set [2] came out at 55.7 °C.
As for GTTGTGGGAAACCACAAC (((((((....))))))), the folding enthalpy in data set [1] is -46 kcal/mol. The Tm in data set [2] was found to be 63.1 °C.
For GCGAGAGGAAACCCTCGC (((((.(....).))))), the folding enthalpy in data set [1] was -27.8 kcal/mol. In addition, the Tm in data set [2] was found to be 54.1 °C.
In the same order, the values of GATCCTGTCAAGGATC ((((((....)))))) are -42.7 kcal/mol and 64.9 °C.
In the same order, the values of GCTTCACGAAAGTGCAGC (((.(((....))).))) are -27.7 kcal/mol and 51.6 °C.
In the case of GATCAGTGGACTGATC ((((((....)))))), the folding enthalpy in data set [1] was -37 kcal/mol. Also, in data set [2], the Tm was 51.8 °C.
Regarding GTCCCTGGAAACAGGGGC (.(((((....))))).), the folding enthalpy in data set [1] is -27.5 kcal/mol. Moreover, the Tm in data set [2] turned out to be 57.4 °C.
The like results for GGCAGCTCGAAAGAGGCC (((..(((....)))))) were, in that order, -17.4 kcal/mol and 47.3 °C.
Turning to GTTGTCGAAAGACCGAAC ((((((....)))..))), the folding enthalpy in data set [1] was -11.3 kcal/mol. For the same sequence, in data set [2], the Tm came out at 28.8 °C.
In the same order, the values of GTCGTAACGAAAGTTGAC (((..(((....)))))) are -22.4 kcal/mol and 35.8 °C.
For the sequence GATCATCGGGATGATC ((((((....)))))), the folding enthalpy in data set [1] is -44 kcal/mol. For the same sequence, the Tm in data set [2] was 53.5 °C.
Take CGCCCGGAAACGGCCGCG ((((((....)))..))): in data set [1], the folding enthalpy is -19.6 kcal/mol. Further, in data set [2], the Tm was found to be 43.8 °C.
As to GATATCGGAAACGGTATC ((((.((....)).)))), the folding enthalpy in data set [1] is -29.8 kcal/mol. Also, the Tm in data set [2] amounted to 44 °C.
Turning to GGCTTCCGAAAGGACGCC (((.(((....))).))), the folding enthalpy in data set [1] was -42 kcal/mol. Also, the Tm in data set [2] was 57.2 °C.
As to GCTGGGGGAAACTCCGGC ((.((.(....).)).)), the folding enthalpy in data set [1] was -31.1 kcal/mol. Besides, the Tm in data set [2] is 47.1 °C.
For the sequence GCTGTGACGAAAGTCAGC (((..(((....)))))), in data set [1], the folding enthalpy is -15.1 kcal/mol. Also, the Tm in data set [2] is 47 °C.
The like results for GGAGCCTCGAAAGAGTCC (((..(((....)))))) were, in that order, -9.23 kcal/mol and 25.9 °C.
For GGTCAACGAAAGTTAACC (((.(((....))).))), the folding enthalpy in data set [1] is -25 kcal/mol. Further, the Tm in data set [2] was determined as 39.3 °C.
For GGTGAGGGAAACCTCGTC (..((((....))))..), the folding enthalpy in data set [1] is -13.3 kcal/mol. In addition, the Tm in data set [2] is 33.2 °C.
Turning to GACTCTGGAAACGGAGTC (((((.(....).))))), the folding enthalpy in data set [1] was -46.5 kcal/mol. Besides, the Tm in data set [2] was determined as 50.3 °C.
Turning to GATCAACATTTGATC ((((((...)))))), in data set [1], the folding enthalpy is -31.1 kcal/mol. For the same sequence, in data set [2], the Tm worked out at 38.2 °C.
GGAGCTGGAAACAGCCCC ((.((((....)))).)): the folding enthalpy in data set [1] was -24.2 kcal/mol. Moreover, in data set [2], the Tm stood at 54.3 °C.
For GCTTAGCGAAAGCTTAGC (((.(((....))).))), in data set [1], the folding enthalpy is -43.1 kcal/mol. In data set [2], the Tm stood at 51.9 °C.
Turning to GGAGGCGGAAACGTCTCC ((((.((....)).)))), in data set [1], the folding enthalpy is -49.2 kcal/mol. Besides, in data set [2], the Tm was 58.9 °C.
With GGTTTGGGAAACCAAGTC (..((((....))))..), the folding enthalpy in data set [1] was -15.4 kcal/mol. The Tm in data set [2] stood at 28.1 °C.
GATGCCACGAAAGTGATC (((..(((....)))))): in data set [1], the folding enthalpy is -9.92 kcal/mol. The Tm in data set [2] turned out to be 20.2 °C.
Turning to GGAGGTGGAAACACCTCC (((((((....))))))), the folding enthalpy in data set [1] is -40.8 kcal/mol. The Tm in data set [2] was found to be 68.6 °C.
Take GCGTCAGCACGC ((((....)))): in data set [1], the folding enthalpy was -8.99 kcal/mol. In data set [2], the Tm came to 61.9 °C.
The like results for GTCAATGGAAACATCGAC (((.(((....))).))) were, in that order, -33.1 kcal/mol and 33.3 °C.
Regarding GATCTGACTTCAGATC ((((((....)))))), in data set [1], the folding enthalpy was -34.2 kcal/mol. Further, the Tm in data set [2] was determined as 49.2 °C.
In the same order, the values of GCGACAGTCGC ((((...)))) are -27.8 kcal/mol and 46.7 °C.
The like results for GCGAACAATCGC ((((....)))) were, in that order, -18.3 kcal/mol and 39.9 °C.
The like results for GGCTCCGGAAACGAAGCC ((((.((....)).)))) were, in that order, -40.4 kcal/mol and 50.7 °C.
Consider GCTAGCGAAAGCTGAGC ((((((....))).))), for which the folding enthalpy in data set [1] is -28.5 kcal/mol. Further, the Tm in data set [2] was determined as 49.9 °C.
In the case of GGTTCCGAAAGGAGTACC ((((((....)))..))), the folding enthalpy in data set [1] was -21 kcal/mol. For the same sequence, the Tm in data set [2] amounted to 38.9 °C.
On to GGAGAACGAAAGTTGTCC (((.(((....))).))), for which, in data set [1], the folding enthalpy was -34.6 kcal/mol. Further, the Tm in data set [2] is 51.5 °C.
